Measurements as given in ChEMBL document CHEMBL4732208, “Discovery of novel N-alkylcytidines as promising antimicrobial agents” (Eur J Med Chem, 2021).
≈ marks a conversion by molar mass, not a printed value. Calls of active or inactive are those of the source. No cut-off for these calls is given here.

Experiments:
[1] = test system: Leuconostoc mesenteroides; test: Antibacterial activity against Leuconostoc mesenteroides VKPM B-4177; type: functional
Method in brief: (§1)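 Strains grown in modified Gause's nutrient medium N 2, inoculum 10⁶ cells/ml. Test compound dissolved in 50% aqueous methanol, added at ten volume percent of the medium. Growth controls: medium without additions, medium with solvent mixture, and clinical antibiotics (amikacin, ciprofloxacin, isoniazid, rifampicin, oxacillin, vancomycin).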

[2] = test system: Mycolicibacterium smegmatis; test: Antibacterial activity against Mycobacterium smegmatis VKPM Ac-1339; type: functional; method in brief: as §1
[3] = test system: Mycolicibacterium smegmatis; test: Antibacterial activity against Mycobacterium smegmatis mc2155; type: functional
Method in brief: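 Strains were grown in modified Gause's nutrient medium N 2 at 10⁶ cells/ml. The compound was dissolved in 50% aqueous methanol and added at 10 volume percent of the medium. Controls were untreated cultures, medium with the solvent mixture, and clinical antibiotics.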

Bacillus subtilis = test: Antibacterial activity against Bacillus subtilis ATCC 6633; type: functional; method in brief: as §1
Staphylococcus aureus [4] = test: Antibacterial activity against Staphylococcus aureus FDA 209 P; type: functional; method in brief: as §1
[5] = Cytotoxicity against human A549 cells by MTT assay; type: cell-based
Method in brief: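 Adherent A549 cells passaged in DMEM with 10% fetal calf serum and 2 mM glutamine, at 37 °C, 5% CO2, 90% humidity. MTT test. CC50 is the concentration that inhibits culture growth by 50%.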

Micrococcus luteus = test: Antibacterial activity against Micrococcus luteus NCTC 8340; type: functional; method in brief: as §1
Staphylococcus aureus [6] = test: Antibacterial activity against Staphylococcus aureus INA 00761; type: functional; method in brief: as §1
Aspergillus versicolor [7] = test: Antifungal activity against Aspergillus versicolor SRX7729174 STG-25G assessed as reduction in fungal growth at 0.1 to 3.5 mM measured for 24 days by drop dilution assay relative to control; type: functional; details: dose 0.1-3.5 mM, time 24.0 day
Method in brief: (§2)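 Drop-dilution method. Suspension plated on CDA with or without compound (screening range 0.1–3.5 mM); 5-fluorocytosine positive control. Incubated at 26 °C. Inhibition % = (Dc−Dt)/Dc × 100 from colony diameters; triplicate, repeated at least twice.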

[8] = test system: Cladosporium halotolerans; test: Antifungal activity against Cladosporium-halotolerans SRX7729178 STG-52B assessed as reduction in fungal growth at 0.1 to 3.5 mM measured for 24 days by drop dilution assay relative to control; type: functional; details: dose 0.1-3.5 mM, time 24.0 day; method in brief: as §2
[9] = test system: Simplicillium lamellicola; test: Antifungal activity against Simplicilium-lamellicola SRX772919 STG-96 assessed as reduction in fungal growth at 0.1 to 3.5 mM measured for 24 days by drop dilution assay relative to control; type: functional; details: dose 0.1-3.5 mM, time 24.0 day; method in brief: as §2
Alternaria chartarum = test: Antifungal activity against Ulocladium chartarum SRX7729176 STG-36 assessed as reduction in fungal growth at 0.1 to 3.5 mM measured for 24 days by drop dilution assay relative to control; type: functional; details: dose 0.1-3.5 mM, time 24.0 day; method in brief: as §2
[10] = test system: Cladosporium parahalotolerans; test: Antifungal activity against Cladosporium-parahalotolerans SRX7729188 STG-93B assessed as reduction in fungal growth at 0.1 to 3.5 mM measured for 24 days by drop dilution assay relative to control; type: functional; details: dose 0.1-3.5 mM, time 24.0 day; method in brief: as §2
Aspergillus = test: Antifungal activity against Aspergillus SRX7729186 STG-93W assessed as reduction in fungal growth at 0.1 to 3.5 mM measured for 24 days by drop dilution assay relative to control; type: functional; details: dose 0.1-3.5 mM, time 24.0 day; method in brief: as §2
Aspergillus versicolor [11] = test: Antifungal activity against Aspergillus versicolor SRX7729182 STG-25G assessed as reduction in fungal growth at 0.1 to 3.5 mM measured for 24 days by drop dilution assay relative to control; type: functional; details: dose 0.1-3.5 mM, time 24.0 day; method in brief: as §2
Aspergillus amoenus = test: Antifungal activity against Aspergillus-amoenus SRX7729194 STG-106 assessed as reduction in fungal growth at 0.1 to 3.5 mM measured for 24 days by drop dilution assay relative to control; type: functional; details: dose 0.1-3.5 mM, time 24.0 day; method in brief: as §2
Aspergillus creber = test: Antifungal activity against Aspergillus-creber SRX7729180 STG-57 assessed as reduction in fungal growth at 0.1 to 3.5 mM measured for 24 days by drop dilution assay relative to control; type: functional; details: dose 0.1-3.5 mM, time 24.0 day; method in brief: as §2
Microascus paisii = test: Antifungal activity against Microascus-paisii SRX7729192 STG-103 assessed as reduction in fungal growth at 0.1 to 3.5 mM measured for 24 days by drop dilution assay relative to control; type: functional; details: dose 0.1-3.5 mM, time 24.0 day; method in brief: as §2

CN[C@H](CC(C)C)C(=O)N[C@H]1C(=O)N[C@@H](CC(N)=O)C(=O)N[C@H]2C(=O)N[C@H]3C(=O)N[C@H](C(=O)N[C@H](C(=O)O)c4cc(O)cc(O)c4-c4cc3ccc4O)[C@H](O)c3ccc(c(Cl)c3)Oc3cc2cc(c3O[C@@H]2O[C@H](CO)[C@@H](O)[C@H](O)[C@H]2O[C@H]2C[C@](C)(N)[C@H](O)[C@H](C)O2)Oc2ccc(cc2Cl)[C@H]1O [VANCOMYCIN]
MIC [1]: > 275 µM

COCCOCCOCCNc1nc(=O)n([C@H]2C[C@H](O)[C@@H](CO)O2)cc1C
MIC [2]: > 200 µM | MIC [3]: > 200 µM | MIC (Bacillus subtilis): > 200 µM | MIC (Staphylococcus aureus [4]): > 200 µM | CC50 [5]: 90 µM | MIC (Micrococcus luteus): > 200 µM | MIC [1]: > 200 µM | MIC (Staphylococcus aureus [6]): > 200 µM

CCCCCCCCNc1ccn([C@H]2C[C@H](O)[C@@H](CO)O2)c(=O)n1
MIC [2]: > 200 µM | MIC [3]: > 200 µM | MIC (Bacillus subtilis): > 200 µM | MIC (Staphylococcus aureus [4]): > 200 µM | CC50 [5]: 90 µM | MIC (Micrococcus luteus): > 200 µM | MIC [1]: > 200 µM | MIC (Staphylococcus aureus [6]): > 200 µM

CCCCCCNc1nc(=O)n([C@H]2C[C@H](O)[C@@H](CO)O2)cc1C
MIC [2]: > 200 µM | MIC [3]: > 200 µM | MIC (Bacillus subtilis): > 200 µM | MIC (Staphylococcus aureus [4]): > 200 µM | CC50 [5]: 90 µM | MIC (Micrococcus luteus): > 200 µM | MIC [1]: > 200 µM | MIC (Staphylococcus aureus [6]): > 200 µM

CCCCCCCCCCNc1nc(=O)n([C@H]2C[C@H](O)[C@@H](CO)O2)cc1C
inhibition (Aspergillus versicolor [7]): inactive | inhibition [8]: inactive | MIC [2]: 50 µM (≈ 19.1 µg/mL) | inhibition [9]: inactive | inhibition (Alternaria chartarum): inactive | MIC [3]: 50 µM (≈ 19.1 µg/mL) | inhibition [10]: inactive | inhibition (Aspergillus): inactive | inhibition (Aspergillus versicolor [11]): inactive | MIC (Bacillus subtilis): 50 µM (≈ 19.1 µg/mL) | MIC (Staphylococcus aureus [4]): 50 µM (≈ 19.1 µg/mL) | inhibition (Aspergillus amoenus): inactive | CC50 [5]: 156 µM | MIC (Micrococcus luteus): 50 µM (≈ 19.1 µg/mL) | inhibition (Aspergillus creber): inactive | MIC [1]: 50 µM (≈ 19.1 µg/mL) | inhibition (Microascus paisii): inactive | MIC (Staphylococcus aureus [6]): 50 µM (≈ 19.1 µg/mL)

CCCCCCCCCCNc1ccn([C@H]2C[C@H](O)[C@@H](CO)O2)c(=O)n1
MIC [2]: 140 µM (≈ 51.4 µg/mL) | MIC [3]: 140 µM (≈ 51.4 µg/mL) | MIC (Bacillus subtilis): 140 µM (≈ 51.4 µg/mL) | MIC (Staphylococcus aureus [4]): > 140 µM | CC50 [5]: 200 µM | MIC (Micrococcus luteus): 140 µM (≈ 51.4 µg/mL) | MIC [1]: 140 µM (≈ 51.4 µg/mL) | MIC (Staphylococcus aureus [6]): > 140 µM

CCCCCCCCCCCCCCNc1ccn([C@H]2C[C@H](O)[C@@H](CO)O2)c(=O)n1
MIC [2]: > 200 µM | MIC [3]: > 200 µM | MIC (Bacillus subtilis): > 200 µM | MIC (Staphylococcus aureus [4]): > 200 µM | CC50 [5]: 90 µM | MIC (Micrococcus luteus): > 200 µM | MIC [1]: > 200 µM | MIC (Staphylococcus aureus [6]): > 200 µM

CCCCCCCCCCNc1ccn([C@@H]2O[C@H](CO)[C@@H](O)[C@H]2O)c(=O)n1
MIC [2]: > 200 µM | MIC [3]: > 200 µM | MIC (Bacillus subtilis): > 200 µM | MIC (Staphylococcus aureus [4]): > 200 µM | CC50 [5]: 90 µM | MIC (Micrococcus luteus): > 200 µM | MIC [1]: > 200 µM | MIC (Staphylococcus aureus [6]): > 200 µM

CCCCCCCCCCCCNc1ccn([C@H]2C[C@H](O)[C@@H](CO)O2)c(=O)n1
MIC [2]: 70 µM (≈ 27.7 µg/mL) | MIC [3]: 70 µM (≈ 27.7 µg/mL) | MIC (Bacillus subtilis): 70 µM (≈ 27.7 µg/mL) | MIC (Staphylococcus aureus [4]): 70 µM (≈ 27.7 µg/mL) | CC50 [5]: 100 µM | MIC (Micrococcus luteus): 70 µM (≈ 27.7 µg/mL) | MIC [1]: 70 µM (≈ 27.7 µg/mL) | MIC (Staphylococcus aureus [6]): 70 µM (≈ 27.7 µg/mL)

CCCCCCCCNc1nc(=O)n([C@H]2C[C@H](O)[C@@H](CO)O2)cc1C
inhibition (Aspergillus versicolor [7]): Active | inhibition [8]: Active | MIC [2]: > 200 µM | inhibition [9]: Active | inhibition (Alternaria chartarum): Active | MIC [3]: > 200 µM | inhibition [10]: Active | inhibition (Aspergillus): Active | inhibition (Aspergillus versicolor [11]): Active | MIC (Bacillus subtilis): > 200 µM | MIC (Staphylococcus aureus [4]): > 200 µM | inhibition (Aspergillus amoenus): Active | CC50 [5]: 90 µM | MIC (Micrococcus luteus): > 200 µM | inhibition (Aspergillus creber): Active | MIC [1]: > 200 µM | inhibition (Microascus paisii): Active | MIC (Staphylococcus aureus [6]): > 200 µM
